Data on 2 compounds can be found in PubChem BioAssay AID463177 (The Scripps Research Institute Molecular Screening Center, 2010).

A short description of this assay: HeLa subG1 and cell-cycle phase fractions – FACS, counter-screen for Wee1 degradation inhibitor project, late-stage follow-up (AID 463177). The conditions noted are these: PI FACS subG1 fraction, 20 h; G1 fraction: HeLa apoptosis, G1 phase cells, at 5 µM; G2 fraction: HeLa apoptosis, G2 phase cells, at 5 µM; S fraction: HeLa apoptosis, S phase cells, at 5 µM; subG1 cells, higher = apoptosis: at 5 µM (top of the series). In outline: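 Assay system: parental HeLa cells. Compound: 7-point dose series, nominal top concentration 5 µM. Schedule: 20 h compound treatment. Measured by: propidium iodide flow cytometry, DNA content. Measure: Cell-cycle phase fractions (%), subG1 marking apoptosis. Controls: DMSO vehicle reference.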

The source made the active and inactive calls.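 The calls were made as follows: active = apoptotic subG1 cells at or above 20% at some dose above 100 nM; inactive = subG1 cells below 20% at every dose.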

For the compound `c1ccc2[nH]c(CNc3nc(N4CCOCC4)nc4c3ncn4-c3ccsc3)nc2c1`, the G1 fraction amounted to 24.9%; the G2 fraction came to 4.14%; the S fraction amounted to 22.5%; the subG1 cells, higher = apoptosis was 47.6% (active).
For `O=[N+]([O-])c1cccc2[nH]c(CNc3nc(N4CCOCC4)nc4c3ncn4-c3ccsc3)nc12`, the G1 fraction was found to be 41.5%; the G2 fraction amounted to 9.18%; the S fraction is 22.8%; the subG1 cells, higher = apoptosis is 26.3% (active).
